Laboratory results as given in ChEMBL document CHEMBL1926580, “Identification and development of 2,5-disubstituted oxadiazole as potential candidate for treatment of XDR and MDR tuberculosis” (2012).
Converted amounts (≈) assume the structure as drawn.

Assays:
[1] = tested on: Mycobacterium tuberculosis; experiment: Antitubercular activity against Mycobacterium tuberculosis H37Rv ATCC 27294 assessed as intracellular ATP level after 5 days by luminescence assay; assay type: functional
Summary of the method: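 Growth inhibition of M. tuberculosis H37Rv reported as MIC50. Compounds were dissolved in 90% DMSO (stock), twofold serially diluted in duplicate to 10 concentrations, and spotted into 384-well plates. Assays were run at least twice.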

[2] = tested on: BHK-21; experiment: Cytotoxicity against hamster BHK21 cells after 5 days; assay type: functional; settings: Mesocricetus auratus, BHK-21, 120 h
Summary of the method: (§1)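 HepG2 and BHK21 cells were seeded, incubated 24 h at 37 °C, then exposed to twofold serial dilutions of compound. The value is CC50 (50% cytotoxic concentration), from at least two independent assays.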

[3] = tested on: HepG2; experiment: Cytotoxicity against human HepG2 cells after 5 days; assay type: functional; settings: HepG2, 120 h; summary of the method: as §1
[4] = tested on: Mycobacterium tuberculosis; experiment: Antimycobacterial activity against Mycobacterium tuberculosis W4 assessed as intracellular ATP level after 5 days by luminescence assay; assay type: functional; settings: W4, 120 h
[5] = tested on: Mycobacterium tuberculosis; experiment: Antimycobacterial activity against Mycobacterium tuberculosis TN1082 assessed as intracellular ATP level after 5 days by luminescence assay; assay type: functional; settings: TN1082, 120 h
[6] = tested on: Mycobacterium tuberculosis; experiment: Antimycobacterial activity against Mycobacterium tuberculosis TN1040 assessed as intracellular ATP level after 5 days by luminescence assay; assay type: functional; settings: TN1040, 120 h
[7] = tested on: Mycobacterium tuberculosis; experiment: Antimycobacterial activity against Mycobacterium tuberculosis E8133 assessed as intracellular ATP level after 5 days by luminescence assay; settings: E8133, 120 h
[8] = tested on: Mycobacterium tuberculosis; experiment: Antimycobacterial activity against Mycobacterium tuberculosis TN2351 assessed as intracellular ATP level after 5 days by luminescence assay; assay type: functional; settings: TN2351, 120 h
[9] = tested on: Mycobacterium tuberculosis; experiment: Antimycobacterial activity against Mycobacterium tuberculosis AH9584 assessed as intracellular ATP level after 5 days by luminescence assay; assay type: functional; settings: AH9584, 120 h
[10] = tested on: Mycobacterium tuberculosis; experiment: Antimycobacterial activity against clinical isolate Mycobacterium tuberculosis TN994 assessed as intracellular ATP level after 5 days by luminescence assay; assay type: functional; settings: TN994, 120 h
[11] = tested on: Mycobacterium tuberculosis; experiment: Antimycobacterial activity against clinical isolate of Mycobacterium tuberculosis TN675 assessed as intracellular ATP level after 5 days by luminescence assay; assay type: functional; settings: TN675, 120 h
[12] = tested on: Mycobacterium tuberculosis; experiment: Antimycobacterial activity against Mycobacterium tuberculosis TN913 assessed as intracellular ATP level after 5 days by luminescence assay; assay type: functional; settings: TN913, 120 h
[13] = tested on: Mycobacterium tuberculosis; experiment: Antimycobacterial activity against Mycobacterium tuberculosis TN1008 assessed as intracellular ATP level after 5 days by luminescence assay; assay type: functional; settings: TN1008, 120 h
[14] = tested on: Mycobacterium tuberculosis; experiment: Antimycobacterial activity against Mycobacterium tuberculosis TN3979 assessed as intracellular ATP level after 5 days by luminescence assay; assay type: functional; settings: TN3979, 120 h
[15] = tested on: Mycobacterium tuberculosis; experiment: Antimycobacterial activity against Mycobacterium tuberculosis TN1037 assessed as intracellular ATP level after 5 days by luminescence assay; assay type: functional; settings: TN1037, 120 h
[16] = tested on: Mycobacterium tuberculosis; experiment: Antimycobacterial activity against Mycobacterium tuberculosis TN1051 assessed as intracellular ATP level after 5 days by luminescence assay; assay type: functional; settings: TN1051, 120 h
[17] = tested on: Mycobacterium tuberculosis; experiment: Antimycobacterial activity against Mycobacterium tuberculosis TN2524 assessed as intracellular ATP level after 5 days by luminescence assay; assay type: functional; settings: TN2524, 120 h
[18] = tested on: Mycobacterium tuberculosis; experiment: Antimycobacterial activity against Mycobacterium tuberculosis TN4259 assessed as intracellular ATP level after 5 days by luminescence assay; assay type: functional; settings: TN4259, 120 h
[19] = tested on: Mycobacterium tuberculosis; experiment: Antimycobacterial activity against Mycobacterium tuberculosis BE11677 assessed as intracellular ATP level after 5 days by luminescence assay; assay type: functional; settings: BE11677, 120 h
[20] = tested on: Mycobacterium tuberculosis; experiment: Antimycobacterial activity against Mycobacterium tuberculosis TN3183 assessed as intracellular ATP level after 5 days by luminescence assay; assay type: functional; settings: TN3183, 120 h
[21] = Mycobacterium tuberculosis, H37Rv ATCC 27294, 120 h

With `O=C(CCl)Sc1nnc(COc2cccc([N+](=O)[O-])c2)o1` as the molecule, how does the MIC50 [1, 21] read?
Its MIC50 is over 20 µM.

`CCCSc1nnc(COc2cccc([N+](=O)[O-])c2)o1` was tested. Which CC50 [2] did it give?
The CC50 was over 50 µM.

And the MIC50 [1, 21]?
The MIC50 was 8.52 µM (≈ 2.52 µg/mL).

And the CC50 [3]?
Its CC50 is over 50 µM.

Which results are given for `CCCSc1nnc(COc2ccc(Cl)cc2Cl)o1`?
CC50 [2]: 13.8 µM; MBC90 [1]: 2.5 µM (≈ 0.798 µg/mL); MIC50 [1, 21]: 0.63 µM (≈ 0.201 µg/mL); CC50 [3]: 19.3 µM

Which MIC50 [1, 21] does the source give for `O=C(CCl)Sc1nnc(Cc2cccc([N+](=O)[O-])c2)o1` here?
The MIC50 was over 20 µM.

Which results are given for `O=[N+]([O-])c1cccc(Cc2nnc(SCCCCl)o2)c1`?
CC50 [2]: > 50 µM; MIC50 [1, 21]: 7.48 µM (≈ 2.35 µg/mL); CC50 [3]: > 50 µM

For `ClCCCSc1nnc(Cc2ccc(Cl)cc2Cl)o1`, which CC50 [2] is on record?
Its CC50 is over 50 µM.

What about the MBC90 [1] of the same molecule?
Its MBC90 is 5 µM (≈ 1.69 µg/mL).

And the MIC50 [1, 21]?
The MIC50 was 1.42 µM (≈ 0.479 µg/mL).

What about the CC50 [3] of the same molecule?
Its CC50 is over 50 µM.

How did the CC50 [2] turn out when `CCCSc1nnc(Cc2cccc([N+](=O)[O-])c2)o1` was run?
The CC50 was over 50 µM.

What about the MIC50 [1, 21] of the same molecule?
Its MIC50 is 6.81 µM (≈ 1.9 µg/mL).

What about the CC50 [3] of the same molecule?
The CC50 was over 50 µM.

Which CC50 [2] does the source give for `CCCSc1nnc(Cc2ccc(Cl)cc2Cl)o1` here?
Its CC50 is over 50 µM.

What about the MBC90 [1] of the same molecule?
The MBC90 was 5 µM (≈ 1.52 µg/mL).

What about the MIC50 [1, 21] of the same molecule?
Its MIC50 is 1.19 µM (≈ 0.361 µg/mL).

And the CC50 [3]?
Its CC50 is over 50 µM.

What does the source list for `NNC(=O)c1ccncc1` [ISONIAZID]?
MIC [4]: 0.03 µg/mL (≈ 0.219 µM); MIC [5]: 0.03 µg/mL (≈ 0.219 µM); MIC [6]: 0.03 µg/mL (≈ 0.219 µM); MIC [7]: 0.08 µg/mL (≈ 0.583 µM); MIC [8]: 0.06 µg/mL (≈ 0.438 µM); MIC [9]: 0.19 µg/mL (≈ 1.39 µM); MIC [10]: 0.03 µg/mL (≈ 0.219 µM); MIC [11]: 0.03 µg/mL (≈ 0.219 µM); MIC [12]: 0.03 µg/mL (≈ 0.219 µM); MIC [13]: 0.06 µg/mL (≈ 0.438 µM); MIC [14]: 0.06 µg/mL (≈ 0.438 µM); MIC [1, 21]: 0.03 µg/mL (≈ 0.219 µM); MIC50 [1, 21]: 0.03 µM (≈ 0.00411 µg/mL); MIC [15]: 0.03 µg/mL (≈ 0.219 µM); MIC [16]: 0.03 µg/mL (≈ 0.219 µM); MIC [17]: 0.06 µg/mL (≈ 0.438 µM); MIC [18]: 0.03 µg/mL (≈ 0.219 µM); MIC [19]: 0.2 µg/mL (≈ 1.46 µM); MIC [20]: 0.03 µg/mL (≈ 0.219 µM)

Which MIC50 [1, 21] does the source give for `O=C(CCl)Sc1nnc(Cc2ccc(Cl)cc2Cl)o1` here?
Its MIC50 is 9.67 µM (≈ 3.26 µg/mL).

How did the CC50 [2] turn out when `ClCCCSc1nnc(COc2ccc(Cl)cc2Cl)o1` was run?
The CC50 was over 50 µM.

And the MBC90 [1]?
Its MBC90 is 2.5 µM (≈ 0.884 µg/mL).

What about the MIC50 [1, 21] of the same molecule?
Its MIC50 is 0.65 µM (≈ 0.23 µg/mL).

And the CC50 [3]?
The CC50 was over 50 µM.

With `O=[N+]([O-])c1cccc(OCc2nnc(SCCCCl)o2)c1` as the molecule, how does the CC50 [2] read?
Its CC50 is over 50 µM.

What about the MIC50 [1, 21] of the same molecule?
The MIC50 was 11.7 µM (≈ 3.86 µg/mL).

What about the CC50 [3] of the same molecule?
The CC50 was over 50 µM.

For `O=C(CCl)Sc1nnc(COc2ccc(Cl)cc2Cl)o1`, which MIC50 [1, 21] is on record?
Its MIC50 is over 20 µM.
